Substitutions are numbered along the chain they refer to. Entries after “also recorded” stand apart in the source; their conditions may differ. Where two headings read alike, the source gives them in different places. Values belong to the compound of their own block, whether it stands above or below them.
Assays:
[1] = target: His516Ala mutant Nurr1 LBD (Homo sapiens, UniProt P43354, H516A); assay: MST binding to His516Ala mutant Nurr1 LBD
[2] = target: T1, Arg563Ala mutant Nurr1 LBD (Homo sapiens, UniProt P43354, R563A); assay: MST binding to Arg563Ala mutant Nurr1 LBD
T1 sequence (P43354 360-595 R563A limits assumed): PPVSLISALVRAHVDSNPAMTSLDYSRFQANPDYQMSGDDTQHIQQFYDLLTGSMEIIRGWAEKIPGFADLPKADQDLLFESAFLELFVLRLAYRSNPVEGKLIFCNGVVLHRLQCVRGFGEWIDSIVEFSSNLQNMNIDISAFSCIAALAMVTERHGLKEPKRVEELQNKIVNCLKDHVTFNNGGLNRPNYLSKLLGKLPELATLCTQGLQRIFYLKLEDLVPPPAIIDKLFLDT

[3] = target: T2, Arg563Ala His516Ala double mutant Nurr1 LBD (Homo sapiens, UniProt P43354, H516A/R563A); assay: MST binding to Arg563Ala/His516Ala double mutant Nurr1 LBD
T2 sequence (P43354 360-595 H516A/R563A limits assumed): T1 sequence (P43354 360-595 R563A limits assumed) with H157A

MN9D cells = assay: Cytotoxicity / viability in MN9D cells; format: cell-based; settings: 24 h treatment
[4] = target: endogenous full-length Nurr1 (Mus musculus, UniProt Q06219); assay: qPCR of Nurr1 target gene transcripts; format: cell-based; settings: 24 h
Chain of endogenous full-length Nurr1 (Q06219 whole entry): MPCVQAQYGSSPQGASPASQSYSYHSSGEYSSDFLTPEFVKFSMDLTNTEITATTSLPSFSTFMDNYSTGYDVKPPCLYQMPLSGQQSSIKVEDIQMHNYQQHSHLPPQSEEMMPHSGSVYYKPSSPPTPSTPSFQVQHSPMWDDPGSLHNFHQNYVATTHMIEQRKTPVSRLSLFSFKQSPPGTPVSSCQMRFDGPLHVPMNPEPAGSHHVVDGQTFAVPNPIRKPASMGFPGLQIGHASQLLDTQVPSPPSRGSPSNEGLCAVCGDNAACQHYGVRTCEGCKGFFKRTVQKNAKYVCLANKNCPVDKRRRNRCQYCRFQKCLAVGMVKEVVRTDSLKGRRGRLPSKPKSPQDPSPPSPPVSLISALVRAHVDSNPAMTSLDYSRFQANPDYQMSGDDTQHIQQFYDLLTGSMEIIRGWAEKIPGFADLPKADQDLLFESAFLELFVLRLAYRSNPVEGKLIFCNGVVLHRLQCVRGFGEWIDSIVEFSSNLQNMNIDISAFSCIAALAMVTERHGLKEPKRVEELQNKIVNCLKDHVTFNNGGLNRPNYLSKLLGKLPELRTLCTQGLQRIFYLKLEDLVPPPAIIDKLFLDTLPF
How it was run: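 Mouse MN9D cells treated with test compound at 10 μM, or over a concentration series, for 24 h. Vehicle was DMSO. mRNA was isolated and Th and Vmat2 transcripts were measured by qPCR. Values were normalized to housekeeping gene Hprt and expressed as fold-change over DMSO-treated cells. Values are from three or more independent measurements ± SD.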

LBD of RXRα = target: T3, LBD of RXRα (Homo sapiens, UniProt P19793); assay: Binding to the LBD of RXRα
T3 sequence (P19793 227-458 limits assumed): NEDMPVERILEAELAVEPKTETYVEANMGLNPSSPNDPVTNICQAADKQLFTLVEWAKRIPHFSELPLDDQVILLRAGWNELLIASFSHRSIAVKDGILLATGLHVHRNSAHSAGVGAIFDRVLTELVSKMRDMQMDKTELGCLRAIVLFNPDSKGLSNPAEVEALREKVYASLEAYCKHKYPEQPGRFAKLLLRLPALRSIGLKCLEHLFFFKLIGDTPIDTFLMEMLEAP

[5] = target: Nurr1 ligand binding domain (LBD) (Homo sapiens, UniProt P43354); assay: Microscale thermophoresis
Chain of Nurr1 ligand binding domain (LBD) (P43354 360-595 limits assumed): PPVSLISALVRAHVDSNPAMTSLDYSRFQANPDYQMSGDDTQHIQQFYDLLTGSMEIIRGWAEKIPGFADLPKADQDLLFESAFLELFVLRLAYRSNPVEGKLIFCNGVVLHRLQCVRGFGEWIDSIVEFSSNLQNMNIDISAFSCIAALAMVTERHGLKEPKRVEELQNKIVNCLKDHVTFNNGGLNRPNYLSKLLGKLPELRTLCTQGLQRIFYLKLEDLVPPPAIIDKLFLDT
How it was run: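 KD for the Nurr1 LBD measured by microscale thermophoresis, with 0.1% of the surfactant Pluronic F127 present. To exclude non-specific binding by aggregates, the assay was repeated at increasing Pluronic F127 concentrations. Values are from three or more independent measurements ± SD.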

[6] = target: full-length Nurr1 (NBRE response element) (Homo sapiens, UniProt P43354); assay: Luciferase reporter assay, full-length receptor on NBRE response element; format: cell-based
Chain of full-length Nurr1 (NBRE response element) (P43354 whole entry, species assumed): as the sequence (Q06219 whole entry) above, with S131T, S134G, D354E counted along it

[7] = Chemical stability in solution; format: physicochemical; settings: observed during data acquisition; see references 26-28
zebrafish = settings: cited from earlier work
[8] = cited from earlier work
[9] = MN9D cells, 10 μM, normalized to Hprt

Chain of His516Ala mutant Nurr1 LBD (P43354 360-595 H516A limits assumed): as the sequence (P43354 360-595 limits assumed) above, with H157A counted along it

Compound: Nc1ccc2cc[nH]c2c1 [6-aminoindole]
Cytotoxicity in MN9D cells (MN9D cells): significant cytotoxicity | Chemical stability in solution [7]: autooxidation and polymerization in solution

Compound: Oc1ccc2cc[nH]c2c1 [6-hydroxyindole]
Cytotoxicity in MN9D cells (MN9D cells): significant cytotoxicity | Chemical stability in solution [7]: autooxidation and polymerization in solution

Compound: Oc1cc2cc[nH]c2cc1O [DHI, 5,6-dihydroxyindole]
Expression of th and vmat2 in zebrafish (zebrafish): stimulates the expression of th and vmat2 | Chemical stability in solution [8]: readily auto-oxidizes and polymerizes

Second part, led by results:

Binding affinity for His516Ala mutant relative to wildtype [1]: statistically unchanged | Binding to Arg563Ala mutant relative to wildtype [2]: eliminated | Binding to Arg563Ala/His516Ala double mutant relative to wildtype [3]: eliminated | Th expression, fold-change relative to vehicle (DMSO) [4, 9]: 2.2 fold | Vmat2 expression, fold-change relative to vehicle (DMSO) [4, 9]: 2.5 fold
Compound: Brc1ccc2[nH]ccc2c1 [5-bromoindole]
Cytotoxicity in MN9D cells (MN9D cells): somewhat toxic to cells under certain conditions (≥10 μM, 24 h)

Saturable binding to the LBD of RXRα (LBD of RXRα): does not exhibit saturable binding | Effect of increasing surfactant concentration on affinity for the Nurr1 LBD ([5]; MST binding assay): only has a minor effect | Affinity for the Nurr1 LBD compared with reference ligands ([5]; in vitro and in luciferase reporter assays): comparable to DHI and amodiaquine | Improvement of affinity relative to wildtype, His516Ala mutant [1]: ~ 2 fold | Activity of Nurr1 in luciferase reporter assay (full-length receptor, NBRE) [6]: stimulates the activity of Nurr1 | Improvement of affinity relative to wildtype, Arg563Ala mutant [2]: ~ 2 fold | Improvement of affinity relative to wildtype, double mutant [3]: ~ 2 fold | Vmat2 expression, fold-change relative to vehicle (DMSO) [4, 9]: 2.4 fold | Potency in MN9D cells compared with reference ligands ([4]; Th and Vmat2 expression): superior to that of DHI and amodiaquine | Chemical stability in solution [7]: stable
Compound: Clc1ccc2[nH]ccc2c1 [5-chloroindole]
Cytotoxicity in MN9D cells (MN9D cells): non-cytotoxic; also recorded: not cytotoxic

Kd [5]: 8 ± 1.5 µM
Compound: CCN(CC)Cc1cc(Nc2ccnc3cc(Cl)ccc23)ccc1O [amodiaquine, reference compound]
